Reference: ChEMBL document CHEMBL1124173, “Enantiomers of 7-(2,3-epoxypropoxy)actinomycin D as dual-action DNA-acting antitumor agents” (J Med Chem, 1988)

Experiments:
[1] = test system: L1210; assay: Inhibition of synthesis of [methyl-14C] thymidine into DNA, in L1210 cells.; format: functional, cell-based, Mus musculus
Procedure, shortened: (§1)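 Actively growing L1210 cells in vitro. Incorporation of [5-3H]uridine into RNA, or [methyl-14C]thymidine into DNA, compared with untreated cells. IC50 is micromolar drug concentration giving 50% reduction in incorporation rate.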

[2] = test system: L1210; assay: 50% Inhibition of growth of L1210 cells in culture.; format: functional, Mus musculus; details: read-out: ID50 (the source's name)
Procedure, shortened: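 L1210 leukemia cells growing actively in culture; ID50 is drug concentration (nM) giving 50% inhibition of growth relative to untreated L1210 cells.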

[3] = test system: Mus musculus; assay: Antitumor activity measured as % increase in life span, for ip administration of compound and ip inoculation of B16 melanoma.; format: functional
Procedure, shortened: (§2)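 B16 brei (tumor weight/Hank's balanced salt solution 1:5, 0.2 mL) implanted sc or ip into groups of nine BDF1 mice on day 0. Drug given iv on day 1 (sc tumor) or ip on days 1, 5 and 9 (ip tumor), in 0.1 mL 5% v/v Me2SO-saline. Read-out is median survival time and %ILS versus untreated controls, excluding sixty-day survivors.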

[4] = species: Mus musculus; assay: Antitumor activity measured as % increase in life span, against C26 colon carcinoma.; format: functional
Procedure, shortened: (§3)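 C26 primary colon carcinoma cells (trypan blue excluding, 2.5 × 10^5 cells/mouse) implanted in CDF1 mice on day 0. Drug given ip on days 1, 5 and 9 in 0.1 mL 5% v/v Me2SO-saline at optimal dose. Read-out is median survival time; %ILS is drug-treated over control, excluding survivors. Sixty-day survivors are counted.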

[5] = test system: P388/ADR; assay: In vitro 50% Growth inhibition of actinomycin resistant P388/ADR cells; format: functional, Mus musculus; details: read-out: ID50 (the source's name)
Procedure, shortened: (§4)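 Actively growing tumor cells in vitro (actinomycin-resistant P388/ADR leukemia; sensitive B16 melanoma); ID50 is concentration (nM) needed for 50% growth inhibition.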

[6] = test system: B16; assay: In vitro 50% Growth inhibition of sensitive B16 cells.; format: functional, Mus musculus; details: read-out: ID50 (the source's name); procedure, shortened: as §4
[7] = test system: P388/ADR; assay: Antitumor activity against P388/ADR, in ip implanted CDF1 mice, treated ip, qd 1-9 measured as optimal dose; format: functional, Mus musculus
Procedure, shortened: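 P388/ADR leukemia implanted ip in CDF1 mice; drugs given ip once daily on days 1-9. Optimal dose recorded alongside median survival time and % increase in median life span of treated dying mice versus controls; survivors counted as >60-day survivors per group of 10.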

[8] = test system: L1210; assay: Optimal dose per injection, administered ip on days 1, 5, and 9, ip inoculation with 10E5 L1210 cells per CDF1 mouse on day 0.; format: functional
Procedure, shortened: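 CDF1 mice inoculated ip with 10^5 L1210 cells on day 0; drugs given ip on days 1, 5 and 9. Optimal dose in mg/kg per injection. %ILS is increase in median life span of treated dying mice over untreated tumor-bearing mice; survivors counted beyond 60 days, 9 per group.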

[9] = test system: Mus musculus; assay: Antitumor activity measured as median survival time, for iv administration and sc inoculation of B16 melanoma.
[10] = test system: Mus musculus; assay: Antitumor activity measured as % increase in life span, for iv administration of compound and sc inoculation of B16 melanoma.
[11] = test system: Mus musculus; assay: Antitumor activity measured as median survival time, for ip administration and ip inoculation of B16 melanoma.; format: functional; procedure, shortened: as §2
[12] = species: Mus musculus; assay: Antitumor activity measured as optimal dose, for B16 melanoma.
[13] = species: Mus musculus; assay: percent increase in median life time (%ILS) measured in mice bearing leukemia L!210; format: functional
Procedure, shortened: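 CDF1 mice inoculated ip with 10^5 L1210 cells on day 0. Drug given ip on days 1, 5 and 9 at the optimal dose in mg/kg per injection. %ILS is the increase in median life span of treated dying animals versus untreated tumor-bearing mice. Over-60-day survivors are counted; 9 mice per group.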

[14] = test system: P388/ADR; assay: Antitumor activity measured as Median survival time in days against P388/ADR, in ip implanted CDF1 mice, treated ip, qd 1-9; format: functional, Mus musculus
Procedure, shortened: (§5)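 P388/ADR leukemia, a P388/S subline made resistant to intercalators, implanted ip in CDF1 mice. Drug given ip daily on days 1-9 at optimal dose. Read-out is median survival time of tumor-bearing mice and %ILS of treated dying animals versus controls. Survivors beyond 60 days are counted; 10 mice per group.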

[15] = test system: P388/ADR; assay: Antitumor activity measured as %ILS against P388/ADR, in ip implanted CDF1 mice, treated ip, qd 1-9; format: functional, Mus musculus; procedure, shortened: as §5
[16] = species: Mus musculus; assay: Antitumor activity measured as median survival time, against C26 colon carcinoma.; format: functional; procedure, shortened: as §3
[17] = species: Mus musculus; assay: Antitumor activity measured as optimal dose, against C26 colon carcinoma.; format: functional
Procedure, shortened: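 Primary colon C26 carcinoma cells (trypan blue excluding, 2.5 × 10^5 cells/mouse) implanted in CDF1 mice on day 0. Drug given ip on days 1, 5 and 9 in 0.1 mL 5% v/v Me2SO-saline. Optimal dose in […]; %ILS and 60-day survivors scored.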

[18] = ratio of DNA to compound bound entirely by covalent bonding to DNA base.; format: functional
Procedure, shortened: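 [3H]Drug and purified calf thymus DNA dialyzed at 37 °C in Tris HCl buffer; complex twice ethanol-precipitated to remove unbound drug. Molar DNA/drug ratio calculated from drug bound only covalently to DNA bases.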

[19] = Molar ratio of DNA to total amount of compound that is bound both intercalatively and covalently to calf thymus DNA helix; format: functional
Procedure, shortened: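 [3H]Drug and purified calf thymus DNA dialyzed at 37 °C in Tris HCl pH 7.4 (20 mM per footnote; 25 mM in methods). Equilibrated complex precipitated twice with ethanol to remove unbound drug. Molar DNA/drug ratio based on total bound drug, intercalative plus covalent.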

[20] = species: Bos taurus; assay: Thermal denaturation of calf thymus DNA measured as ΔTm; details: cattle, in vitro
[21] = test system: L1210; assay: Inhibition of synthesis of [5-3H]-uridine into RNA in L1210 cells.; format: functional, cell-based, Mus musculus; details: l1210; procedure, shortened: as §1
[22] = test system: Mus musculus; assay: Antitumor activity measured as % increase in life span, for iv administration of compound and sc inoculation of B16 melanoma.; remark: listed apart in the source
[23] = test system: Mus musculus; assay: Antitumor activity measured as median survival time, for iv administration and sc inoculation of B16 melanoma.; remark: listed apart in the source

Compound `Cc1c2oc3c(C)c(OC[C@H]4CO4)cc(C(=O)N[C@@H]4C(=O)N[C@H](C(C)C)C(=O)N5CCC[C@H]5C(=O)N(C)CC(=O)N(C)[C@@H](C(C)C)C(=O)O[C@@H]4C)c3nc-2c(C(=O)N[C@@H]2C(=O)N[C@H](C(C)C)C(=O)N3CCC[C@H]3C(=O)N(C)CC(=O)N(C)[C@@H](C(C)C)C(=O)O[C@@H]2C)c(N)c1=O` [listing 1 of 2 here] has an IC50 ([1]; Mus musculus, L1210) of 60 nM.

In the case of `Cc1c2oc3c(C)c(OC[C@H]4CO4)cc(C(=O)N[C@@H]4C(=O)N[C@H](C(C)C)C(=O)N5CCC[C@H]5C(=O)N(C)CC(=O)N(C)[C@@H](C(C)C)C(=O)O[C@@H]4C)c3nc-2c(C(=O)N[C@@H]2C(=O)N[C@H](C(C)C)C(=O)N3CCC[C@H]3C(=O)N(C)CC(=O)N(C)[C@@H](C(C)C)C(=O)O[C@@H]2C)c(N)c1=O` [listing 2 of 2 here], the IC50 ([2]; Mus musculus, L1210) is reported as 23.1 nM, the ILS [3] is reported as 105% and the %ILS [4] is reported as 89%. It also gave an IC50 ([5]; Mus musculus, P388/ADR) of 40 nM, an IC50 ([6]; Mus musculus, B16) of 2 nM and a Dose [7] of 0.3 mg/kg. It also gave a Dose [8] of 0.05 mg/kg, an MST [9] of 56 days and an ILS [10] of 70%. The MST [11] was 39 days, the Dose [12] was 1 mg/kg and the ILS [13] was 199%. It also gave an MST [14] of 45 days, an ILS [15] of 400% and an MST [16] of 41.5 days. For the same compound, the Dose [17] was 0.6 mg/kg.

With `Cc1c2oc3c(C)c(OC[C@H]4CO4)cc(C(=O)N[C@@H]4C(=O)N[C@@H](C(C)C)C(=O)N5CCC[C@H]5C(=O)N(C)CC(=O)N(C)[C@@H](C(C)C)C(=O)O[C@H]4C)c3nc-2c(C(=O)N[C@@H]2C(=O)N[C@@H](C(C)C)C(=O)N3CCC[C@H]3C(=O)N(C)CC(=O)N(C)[C@@H](C(C)C)C(=O)O[C@H]2C)c(N)c1=O` the Ratio [18] was 500 and the Ratio [19] was 30.

For `Cc1c2oc3c(C)c(OCC4CO4)cc(C(=O)N[C@@H]4C(=O)N[C@H](C(C)C)C(=O)N5CCC[C@H]5C(=O)N(C)CC(=O)N(C)[C@@H](C(C)C)C(=O)O[C@@H]4C)c3nc-2c(C(=O)N[C@@H]2C(=O)N[C@H](C(C)C)C(=O)N3CCC[C@H]3C(=O)N(C)CC(=O)N(C)[C@@H](C(C)C)C(=O)O[C@@H]2C)c(N)c1=O` (stereo in doubt) [listing 1 of 2 here], the IC50 ([1]; l1210) was 60 nM, the ΔTm [20] was 5 and the IC50 [21] was 50 nM.

`Cc1c2oc3c(C)c(OCC4CO4)cc(C(=O)N[C@@H]4C(=O)N[C@H](C(C)C)C(=O)N5CCC[C@H]5C(=O)N(C)CC(=O)N(C)[C@@H](C(C)C)C(=O)O[C@@H]4C)c3nc-2c(C(=O)N[C@@H]2C(=O)N[C@H](C(C)C)C(=O)N3CCC[C@H]3C(=O)N(C)CC(=O)N(C)[C@@H](C(C)C)C(=O)O[C@@H]2C)c(N)c1=O` (stereo in doubt) [listing 2 of 2 here] showed an IC50 [2] of 56.8 nM, an ILS [3] of 74% and an ILS [22] of 60%. The IC50 [5] was 135 nM, the IC50 [6] was 3.5 nM and the Dose [7] was 0.8 mg/kg. The MST [11] was 33 days, the ILS [13] was 143% and the MST [14] was 43 days. The MST [23] was 53 days, the ILS [15] was 377% and the Dose [17] was 0.9 mg/kg.
